Laboratory results: ChEMBL document CHEMBL1136980, “Synthesis of novel 3-(1-(1-substituted piperidin-4-yl)-1H-1,2,3-triazol-4-yl)-1,2,4-oxadiazol-5(4H)-one as antifungal agents” (2009)
Values after ≈ are worked out from the molar mass of the structure shown. Active and inactive are the calls of the source. The rule behind the calls is not given here.

What was measured:
Aspergillus niger [1] = assay: Antifungal activity against Aspergillus niger NCIM 1196 by agar plate assay; format: functional
Outline: (§1)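 In vitro MIC determined by standard agar plate method (cup plate format). Compounds were tested in dimethyl sulfoxide, with DMSO alone as solvent control. Miconazole and fluconazole served as reference standards.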

Candida albicans [2] = assay: Antifungal activity against Candida albicans NCIM 3471 by agar plate assay; format: functional; outline: as §1
Aspergillus flavus [3] = assay: Antifungal activity against Aspergillus flavus NCIM 539 by agar plate assay; format: functional; outline: as §1
Cryptococcus neoformans [4] = assay: Antifungal activity against Cryptococcus neoformans NCIM 576 at 200 ug/mL by agar plate assay; format: functional, organism-based
Fusarium oxysporum = assay: Antifungal activity against Fusarium oxysporum NCIM 1332 by agar plate assay; format: functional; outline: as §1
Cryptococcus neoformans [5] = assay: Antifungal activity against Cryptococcus neoformans NCIM 576 by agar plate assay; format: functional; outline: as §1
Aspergillus niger [6] = assay: Antifungal activity against Aspergillus niger NCIM 1196 at 200 ug/mL by agar plate assay; format: functional, organism-based
Aspergillus flavus [7] = assay: Antifungal activity against Aspergillus flavus NCIM 539 at 200 ug/mL by agar plate assay; format: functional, organism-based
Candida albicans [8] = assay: Antifungal activity against Candida albicans NCIM 3471 at 200 ug/mL by agar plate assay; format: functional, organism-based

SMILES | MIC (Aspergillus niger [1]) | MIC (Candida albicans [2]) | MIC (Aspergillus flavus [3]) | Activity (Cryptococcus neoformans [4]) | MIC (Fusarium oxysporum) | MIC (Cryptococcus neoformans [5]) | Activity (Aspergillus niger [6]) | Activity (Aspergillus flavus [7]) | Activity (Candida albicans [8])
O=c1[nH]c(-c2cn(C3CCNCC3)nn2)no1 | 15 µg/mL (≈ 63.5 µM) | 27.5 µg/mL (≈ 116 µM) | 15 µg/mL (≈ 63.5 µM) | inactive | 25 µg/mL (≈ 106 µM) | – | – | – | –
CCC(=O)N1CCC(n2cc(-c3noc(=O)[nH]3)nn2)CC1 | 42 µg/mL (≈ 144 µM) | 85 µg/mL (≈ 291 µM) | 42 µg/mL (≈ 144 µM) | – | 90 µg/mL (≈ 308 µM) | 85 µg/mL (≈ 291 µM) | – | – | –
CN1CCC(n2cc(-c3noc(=O)[nH]3)nn2)CC1 | 12.5 µg/mL (≈ 49.9 µM) | 20 µg/mL (≈ 79.9 µM) | 10 µg/mL (≈ 40 µM) | – | 25 µg/mL (≈ 99.9 µM) | 60 µg/mL (≈ 240 µM) | – | – | –
O=C(c1ccccc1)N1CCC(n2cc(-c3noc(=O)[nH]3)nn2)CC1 | 42 µg/mL (≈ 123 µM) | 85 µg/mL (≈ 250 µM) | 42 µg/mL (≈ 123 µM) | – | 88 µg/mL (≈ 259 µM) | 85 µg/mL (≈ 250 µM) | – | – | –
CC(=O)N1CCC(n2cc(-c3noc(=O)[nH]3)nn2)CC1 | 31 µg/mL (≈ 111 µM) | 60 µg/mL (≈ 216 µM) | 31 µg/mL (≈ 111 µM) | – | 61 µg/mL (≈ 219 µM) | 65 µg/mL (≈ 234 µM) | – | – | –
Cc1ccc(S(=O)(=O)N2CCC(n3cc(-c4noc(=O)[nH]4)nn3)CC2)cc1 | 20 µg/mL (≈ 51.2 µM) | 30 µg/mL (≈ 76.8 µM) | 25 µg/mL (≈ 64 µM) | – | 33 µg/mL (≈ 84.5 µM) | 40 µg/mL (≈ 102 µM) | – | – | –
Clc1ccc(COC(Cn2ccnc2)c2ccc(Cl)cc2Cl)c(Cl)c1 (stereo not given) [MICONAZOLE] | 12.5 µg/mL (≈ 30 µM) | 25 µg/mL (≈ 60.1 µM) | 12.5 µg/mL (≈ 30 µM) | – | 25 µg/mL (≈ 60.1 µM) | 25 µg/mL (≈ 60.1 µM) | – | – | –
OC(Cn1cncn1)(Cn1cncn1)c1ccc(F)cc1F [FLUCONAZOLE] | 10 µg/mL (≈ 32.7 µM) | 5 µg/mL (≈ 16.3 µM) | 5 µg/mL (≈ 16.3 µM) | – | 5 µg/mL (≈ 16.3 µM) | 5 µg/mL (≈ 16.3 µM) | – | – | –
O=C(c1ccc(Cl)cc1)N1CCC(n2cc(-c3noc(=O)[nH]3)nn2)CC1 | 25 µg/mL (≈ 66.7 µM) | 40 µg/mL (≈ 107 µM) | 20 µg/mL (≈ 53.4 µM) | – | 55 µg/mL (≈ 147 µM) | 40 µg/mL (≈ 107 µM) | – | – | –
CC(C)(C)OC(=O)N1CCC(n2cc(-c3noc(=O)[nH]3)nn2)CC1 | 20 µg/mL (≈ 59.5 µM) | 30 µg/mL (≈ 89.2 µM) | 15 µg/mL (≈ 44.6 µM) | inactive | 25 µg/mL (≈ 74.3 µM) | – | – | – | –
CC(C)(C)OC(=O)N1CCC(n2cc(C(N)=O)nn2)CC1 | 25 µg/mL (≈ 84.6 µM) | 50 µg/mL (≈ 169 µM) | 27 µg/mL (≈ 91.4 µM) | – | 55 µg/mL (≈ 186 µM) | 45 µg/mL (≈ 152 µM) | – | – | –
CCCC(=O)N1CCC(n2cc(-c3noc(=O)[nH]3)nn2)CC1 | – | 90 µg/mL (≈ 294 µM) | – | – | 95 µg/mL (≈ 310 µM) | 85 µg/mL (≈ 277 µM) | inactive | inactive | –
CC(C)(C)OC(=O)N1CCC(n2cc(/C(N)=N/O)nn2)CC1 | 20 µg/mL (≈ 64.4 µM) | 35 µg/mL (≈ 113 µM) | 20 µg/mL (≈ 64.4 µM) | – | 35 µg/mL (≈ 113 µM) | 40 µg/mL (≈ 129 µM) | – | – | –
CCOC(=O)c1cn(C2CCN(C(=O)OC(C)(C)C)CC2)nn1 | 19 µg/mL (≈ 58.6 µM) | 40 µg/mL (≈ 123 µM) | 22 µg/mL (≈ 67.8 µM) | – | 44 µg/mL (≈ 136 µM) | 35 µg/mL (≈ 108 µM) | – | – | –
CC(C)(C)OC(=O)N1CCC(n2cc(C#N)nn2)CC1 | 50 µg/mL (≈ 180 µM) | – | 55 µg/mL (≈ 198 µM) | inactive | 90 µg/mL (≈ 325 µM) | – | – | – | inactive
CCN1CCC(n2cc(-c3noc(=O)[nH]3)nn2)CC1 | 19 µg/mL (≈ 71.9 µM) | 37 µg/mL (≈ 140 µM) | 19 µg/mL (≈ 71.9 µM) | – | 39 µg/mL (≈ 148 µM) | 39 µg/mL (≈ 148 µM) | – | – | –
CS(=O)(=O)N1CCC(n2cc(-c3noc(=O)[nH]3)nn2)CC1 | 10 µg/mL (≈ 31.8 µM) | 20 µg/mL (≈ 63.6 µM) | 15 µg/mL (≈ 47.7 µM) | – | 25 µg/mL (≈ 79.5 µM) | 27.5 µg/mL (≈ 87.5 µM) | – | – | –
